Paper PMC11071470 (bioRxiv, 2024)

Assays:
A3Bctd = A3Bctd (Homo sapiens, UniProt Q9UH17); assay: Intact protein mass spectrometry; assay type: binding
Procedure, shortened: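 Covalent test compound incubated with A3Bctd for 1 h and 3 h at varying molar equivalents of compound over protein, then analysed by intact protein mass spectrometry. Degree of covalent adduction was quantified from the intensity of the adduct mass species.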

UDG = biological target: T1, UDG (Escherichia coli, UniProt P12295); settings: cited from earlier work
T1 sequence (P12295 1-229): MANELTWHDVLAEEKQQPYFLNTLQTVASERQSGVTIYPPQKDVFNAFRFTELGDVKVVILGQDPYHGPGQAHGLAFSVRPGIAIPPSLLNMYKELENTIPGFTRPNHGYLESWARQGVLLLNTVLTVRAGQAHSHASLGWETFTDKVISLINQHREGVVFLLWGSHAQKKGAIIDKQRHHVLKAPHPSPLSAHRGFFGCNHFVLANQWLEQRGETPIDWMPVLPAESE

A3Bctd, sequence (Q9UH17 193-382): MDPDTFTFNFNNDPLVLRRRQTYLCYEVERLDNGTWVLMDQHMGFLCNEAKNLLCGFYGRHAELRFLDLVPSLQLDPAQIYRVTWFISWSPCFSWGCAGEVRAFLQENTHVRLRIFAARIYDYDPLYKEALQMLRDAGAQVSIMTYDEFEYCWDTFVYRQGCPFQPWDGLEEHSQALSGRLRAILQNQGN

multiple adduction events (in words) (A3Bctd)	Structure (SMILES)	inhibition of UDG (in words) (UDG)
Multiple adduction events are detected	CCC1(O)CCCN(C(=O)c2ccc(-c3ccc(F)c(NC(=O)CCl)c3)cc2)C1 (centres unmarked) [Compound 24]	
	O=C(O)C1=CC(=C(c2ccc(O)c(C(=O)O)c2)c2ccc(O)c(C(=O)O)c2)C=CC1=O [MN1, aurintricarboxylic acid]	inhibits UDG
